# Assay outcomes: PubChem BioAssay, The Scripps Research Institute Molecular Screening Center
# Only some compounds are listed: those with a hit (about 1.9% of all), similar ones and a draw of the others.
# UHRF1 MBD2 ctr: UHRF1 methylated DNA binding inhibitors, primary screen, counter-screen for MBD2 inhibitor project, biochemical, TR-FRET, human UHRF1, single concentration. UHRF1 binding to methylated oligo. inhibition, % at 4.4 µM. 370,000 tested, 0.75% active. AID 687016, 2013; in the data active = inhibition above about 21%;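 note: UHRF1 SRA domain binding a hemimethylated CpG hairpin DNA probe; 0% = median of test compound wells and 100% = reference inhibitor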
# MBD2 inh: inhibitors of MBD2 binding to methylated DNA, primary screen, biochemical, TR-FRET, DNA-binding domain, human. inhibition, % at 4.4 µM. Methyl-CpG-binding domain protein 2 (Homo sapiens), Q9UBB5. 370,000 tested, 0.31% active. MBD2 binding to methylated oligonucleotide; in the data active = inhibition above about 13%
# Rin1-Abl PPI inh: inhibitors of Rin1-Abl protein binding, primary screen, biochemical, TR-FRET | inhibition, % at 7.35 µM | AID 588664, 2011 | 360,000 tested, 0.4% active | Tyrosine-protein kinase ABL1 (Homo sapiens) + Ras and Rab interactor 1 (Homo sapiens), …; in the data active = inhibition above about 5%, passing the limit was not always enough
# LEDGF integ inh: blockers of LEDGF/p75-dependent integrase strand transfer – biochemical, TR-FRET, high throughput, primary screen. HIV-1 integrase (with human LEDGF/p75). TR-FRET IN-LEDGF/p75 DNA integration, Eu/Cy5. inhibition, % at 3.7 µM. 370,000 tested, 0.64% active. AID 743269, 2014;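 active = inhibition above the screen-wide mean plus 3 SD, cut at about 13% in these data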;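 note: signal is the Cy5 over europium emission ratio at 671 and 618 nm; 0% = plate median of compound wells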
# TDP2 inh: human TDP2 enzyme inhibitors, primary screen, biochemical, epi absorbance, recombinant enzyme; 370,000 tested, 0.34% active; inhibition, % at 12.8 µM; T5PNP hydrolysis, p-nitrophenol absorbance 415 nm;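 active = inhibition above the mean of all tested compounds plus 3 SD, set per campaign, cut at about 25% in these data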;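 note: 0% = DMSO with enzyme and 100% = buffer with substrate but no TDP2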
#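 Assay system: recombinant human TDP2 / Reagent: T5PNP substrate at 5 mM, a TopII-DNA adduct mimic / Measured by: epi absorbance from released p-nitrophenol / Evaluation: % inhibition relative to enzyme-containing and enzyme-free wells / Control set: enzyme-free and DMSO wells / Replicates: each compound tested once, singlicate / Schedule: enzyme reaction with compound for 2 h at 37 °C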
# Rin1 Abl conf: Rin1-Abl binding inhibitor retest, confirmation, biochemical, TR-FRET. shares compounds with Rin1-Abl PPI inh. purified proteins. inhibition, % at 7.35 µM. 1,300 tested, 49% active. AID 602124, 2011
# GFP quench: GFP fluorescence inhibitors and quenchers, artefact control for Rin1-Abl interaction inhibitor project, biochemical | shares compounds with Rin1-Abl PPI inh | inhibitors/quenchers counterscreen | inhibition, % at 6.75 µM | 1,300 tested, 8.5% active;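 note: ABL1-eGFP fusion protein alone without its partner RIN1-SBP; 0% = protein with vehicle and 100% = wells lacking protein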
# GFP quench DR: GFP fluorescence inhibitors and quenchers, dose response, artefact control for Rin1-Abl interaction inhibitor project, biochemical. AID 602182, 2012. shares compounds with Rin1-Abl PPI inh. GFP fluorescence interference/quenching counterscreen. 230 tested, under 10 active. IC50, µM; call rule not given here;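 note: ABL1-eGFP fusion protein alone without its RIN1 binding partner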
# Numbers without * were called inactive; · = not tested or not shown. Cut-off read from the data, not from the text of the source, unless noted: active = inhibition above about 6.5%; inactive = the rest.
SMILES,UHRF1 MBD2 ctr,MBD2 inh,Rin1-Abl PPI inh,LEDGF integ inh,TDP2 inh,Rin1 Abl conf,GFP quench,others
Cc1cccc(N(Cc2ccccc2)C(=O)c2ccc(S(C)(=O)=O)cc2)c1,1,2,8.3*,2,-2,-2,2,
COc1ccc(C(c2oc(CO)cc(=O)c2O)c2oc(CO)cc(=O)c2O)cc1,0,0,16*,2,-22,11*,2,
CCn1c(=O)cc(OCC(=O)N2CCN(c3cccc(C(F)(F)F)c3)CC2)c2ccccc21,1,1,-4,1,-5,·,·,
O=C(COc1ccccc1C(=O)N/N=C\c1ccc(O)c(O)c1)N/N=C/c1ccc(O)c(O)c1,·,·,28*,·,·,38*,12*,
COc1ccc(/C=N/N2C(C)CCCC2C)cc1O (configuration not stated),2,-1,4,2,-12,·,·,
CC1CCN(C(=S)NC(=O)c2ccc(C(C)(C)C)cc2)CC1,0,-2,-2,11,-12,·,·,
CCOC(=O)[C@@]12CCC3=C1N(CCC3)C(=O)[C@H](CC(=O)NCCC(C)C)C2,-1,2,·,-3,-1,·,·,
CCCCCCSc1ccc([C@@H]2[C@H]3C(=O)N(C)C(=O)[C@H]3[C@]3(C(=O)OC)CCCCN23)cc1,0,6,10*,-1,-18,-2,-1,
Oc1ccc(/C=N/Nc2ccnc3cc(Cl)ccc23)c(O)c1O,-1,1,24*,2,0,26*,7.5*,
COc1ccc(Cc2c(-c3ccc(C#N)cc3)nc3c(Cl)cc(C(F)(F)F)cn23)c(C)c1,18,1,·,2,-9,·,·,
O=C(Nc1cc(Cl)ccc1F)C1CCCN(c2nnc(-n3cccc3)s2)C1 (configuration not stated),-1,0,·,4,-2,·,·,
CN1c2ccc(C#CC3CC3)cc2[C@@H]2[C@@H](CCN2C(=O)C2CCOCC2)[C@H]1CO,0,-3,·,-4,2,·,·,
O=c1c2ccccc2nc2n1CCCCC2,-1,5,1,-1,-2,·,·,
CC(/C=N/n1c(-c2ccco2)n[nH]c1=S)=C\c1ccccc1,-1,0,7.4*,4,-8,-1,0,
Cc1cccc(C)c1-n1nnnc1C1c2ccccc2OCC(=O)N1Cc1ccc(F)cc1 (configuration not stated),-3,-1,·,3,2,·,·,
Cc1ccc(CC(=O)N2CCC(c3nc4c(nnn4Cc4ccccc4)c(=O)[nH]3)CC2)cc1,3,-1,8.8*,-2,-5,7.1*,-1,
OC(Cc1cccnc1)(c1ccccc1)c1ccccc1,1,1,4,-1,10,·,·,
CC(C)C(=O)Nc1c(-c2cccc(Cl)c2)c(=O)c2ccccc2n1C,1,-5,-5,-2,-3,·,·,
COc1cc(OC)cc(-c2oc(=O)c3cc(OC)c(OC)cc3c2C#CCCO)c1,2,4,29*,-1,11,76*,-1,
COC(=O)CCC1NC(=O)C(Cc2c[nH]c3ccccc23)NC(=O)C2CC(=O)OC(C)C(NC(=O)C(C)NC(=O)C3CCCN3C(=O)C3CCCN3C(=O)C(C)NC(C)=O)C(=O)NC(CC(C)C)C(=O)NC(CCCCNC(=O)CCC(C(=O)NC(Cc3ccc(O)cc3)C(=O)O)NC1=O)C(=O)NC(Cc1c[nH]c3ccccc13)C(=O)N1CCCC1C(=O)NC(CO)C(=O)N2 (configuration not stated),-1,1,·,4,3,·,·,
COC(=O)C1=C[C@@H](C(=O)OC)[C@@H]2C3=C(C(=O)C2(C)C)[C@H](c2ccccc2)[C@@H]2C(=O)N(C)C(=O)[C@@H]2[C@@H]3C1,2,4,19*,-1,-7,17*,-1,
COc1cccc2[nH]c3c(=O)[nH]cnc3c12,3,0,-3,-5,0,·,·,
O=C(Nc1cc(N2CCOCC2)ncn1)NC1(C(F)(F)F)Oc2ccccc2O1,3,4,9.8*,-5,-9,4,0,
CN(C)C(CNC(=O)c1ccc(NC(=O)CC#N)cc1)c1ccccc1 (configuration not stated),-2,-1,10*,-5,5,6.7*,0,
Cc1cccc(OCc2nnc3n2CCCCC3)c1,0,-5,8.0*,2,-3,-2,-2,
SMILES,UHRF1 MBD2 ctr,MBD2 inh,Rin1-Abl PPI inh,LEDGF integ inh,TDP2 inh,Rin1 Abl conf,GFP quench,others
Cc1cc(Oc2ccc(-c3nnc(-c4ccccc4)o3)cc2[N+](=O)[O-])ccc1Cl,-1,-5,1,5,6,·,·,
Cc1ccc(C2CCC3(CCC(=O)N3CCOC(=O)Nc3ccc(F)cc3)CC2)cc1 (configuration not stated),0,5,·,1,-6,·,·,
O=c1oc(-c2ccc([N+](=O)[O-])cc2)nc2ccc(O)cc12,0,-3,17*,3,-1,-7,0,
N#C/C(=C/c1cccn1-c1cccc(C(=O)O)c1)c1ccc(Cl)cc1,3,-2,1,0,0,·,·,
COC(=O)c1c(C)nc(C)c2c(=O)oc3ccccc3c12,0,4,15*,3,4,38*,-1,GFP quench DR=>68
O=C(Cn1[nH]c(=O)c2ccccc2c1=O)Nc1ccc(-c2nnc3n2CCCCC3)cc1,-1,4,12*,2,-6,10*,0,
CCC(C)CNC(=O)c1oc(=O)c2ccccc2c1-c1ccc(C)cc1 (configuration not stated),2,2,·,0,8,·,·,
CSCCCNC(=O)CN1C(=O)C2CCCCN2C(=O)c2ccccc21 (configuration not stated),-2,-3,·,1,-9,·,·,
CCC(C)(C)n1nnnc1C(c1cccnc1)N1CCCc2ccccc21 (configuration not stated),-1,-2,43*,-1,-5,48*,-1,GFP quench DR=>67
CCc1nnc(NC(=O)CSc2nnc(CNC(=O)c3cc(OC)c(OC)c(OC)c3)o2)s1,-4,-4,8.2*,-1,6,-1,0,
CCOc1ccc(CCNC(=O)CN2C(=O)CCSc3ccccc32)cc1,-2,-3,11*,1,-3,1,0,
CCOc1cccc(/C=N/NC(=S)Nc2ccccc2[N+](=O)[O-])c1O,-9,1,3,-2,6,·,·,
COc1cccc2c3cccc(OC)c3c3[nH]cnc3c12,5,0,33*,0,-23,29*,0,GFP quench DR=>68
O=c1[nH]c(CSc2ccccn2)nc2c1oc1ccccc12,0,-4,9.9*,-1,-7,-4,1,
CN(C(=O)c1ccc(NC(=O)Cc2ccc(NC(=O)C3CCN(C(=O)C4CC4)CC3)cc2)cc1)C1CC1,1,-5,37*,2,4,34*,1,GFP quench DR=>68
CC[C@]12c3[nH]c4ccc(OC)cc4c3CCN1C(=O)C(CC(=O)NCC13CC4CC(CC(C4)C1)C3)C[C@@H]2C(=O)N1CCN(C(=O)c2ccco2)CC1 (some centres not stated),·,·,54*,·,·,59*,2,GFP quench DR=>68
CN(Cc1ccccc1)C(=O)OCc1cn(Cc2cccc(C(F)(F)F)c2)nn1,0,2,·,6,0,·,·,
